Data on four molecules can be found in ChEMBL document CHEMBL3526041, “Absorption, metabolism and excretion of [(14)C]mirabegron (YM178), a potent and selective β(3)-adrenoceptor agonist, after oral administration to healthy male volunteers” (Drug Metab Dispos, 2012).

Structures are written as SMILES.

Data set [1] in a line: Drug recovery in healthy human urine treated with [14C]mirabegron at 160 mg, po as single dose measured up to 48 hrs. It is filed as ADME, organism-based. Details: dosed compound name [14C]Mirabegron. The settings on record: in vivo. The method, boiled down:
(§1)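 Urine was collected at 0–6, 6–12, 12–24 and 24–48 h after a single oral 160 mg [14C]mirabegron dose in four men, with dichlorvos added. Samples underwent solid-phase extraction and radio-HPLC (C18, 40°C), with eluate fractions counted by scintillation. Each peak, as a percentage of eluted radioactivity, was converted to % of dose without recovery correction; mean ± S.D.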

Data set [2] has as its system Plasma. Kind of data set: Drug recovery in healthy human plasma treated with [14C]mirabegron at 160 mg, po as single dose measured at 2 hrs. It is filed as ADME, organism-based. Also noted: dosed compound name [14C]Mirabegron. The settings on record: in vivo. The method, boiled down:
(§2)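 Plasma taken at 2, 4, 8 and 12 h from the four subjects was pooled at each time point, with dichlorvos added. Pools underwent solid-phase extraction, then HPLC with fractions counted by low-level liquid scintillation. Each peak is expressed as % of the radioactivity injected onto HPLC.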

The subject of data set [3] is Plasma. Kind of data set: Drug recovery in healthy human plasma treated with [14C]mirabegron at 160 mg, po as single dose measured at 4 hrs. The data set is classed as ADME, organism-based. Details: dosed compound name [14C]Mirabegron. The settings on record: in vivo. In a few lines:
as §2

The subject of data set [4] is Plasma. Kind of data set: Drug recovery in healthy human plasma treated with [14C]mirabegron at 160 mg, po as single dose measured at 8 hrs. Conditions: in vivo. Details: dosed compound name [14C]Mirabegron. The data set is classed as ADME, organism-based. In a few lines: as §2
The test system of data set [5] is Plasma. Put plainly: Drug recovery in healthy human plasma treated with [14C]mirabegron at 160 mg, po as single dose measured at 12 hrs. It is filed as ADME, organism-based. Also noted: dosed compound name [14C]Mirabegron. The settings on record: in vivo. In a few lines:
as §2

Data set [6] in a line: Tmax in healthy human plasma at 160 mg, po as single dose. The data set is classed as ADME, organism-based. Details: dosed compound name [14C]Mirabegron. In a few lines: (§3)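 Four healthy men fasted overnight, then took one oral dose of 160 mg mirabegron containing 1.85 MBq [14C]mirabegron, dissolved in 20 mM sodium citrate pH 4.5. Blood was drawn into lithium heparin tubes from 0 to 168 h. Total radioactivity in whole blood and plasma was counted by liquid scintillation. Unchanged drug in plasma was measured by validated LC-MS/MS (1–500 ng/ml). Parameters were derived noncompartmentally; values are mean ± S.D., n=4.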

A short description of data set [7]: Cmax in healthy human plasma at 160 mg, po as single dose. It is filed as ADME, organism-based. Details: dose 160 mg, route oral, dosed compound name [14C]Mirabegron. The method, boiled down: as §3
The nature of data set [8]: AUC (infinity) in healthy human plasma at 160 mg, po as single dose. It is filed as ADME, organism-based. Also noted: dose 160 mg, route oral, time infinity, dosed compound name [14C]Mirabegron. In a few lines: as §3
Data set [9] can be described thus: Terminal elimination phase half life in healthy human plasma at 160 mg, po as single dose. The data set is classed as ADME, organism-based. Also noted: dosed compound name [14C]Mirabegron. Conditions: read-out: beta t1/2 (converted). In a few lines:
as §3

Data set [10] can be described thus: Terminal elimination phase half life in healthy human urine at 160 mg, po as single dose. The data set is classed as ADME, organism-based. Details: dosed compound name [14C]Mirabegron. The settings on record: read-out: beta t1/2 (converted). In a few lines: (§4)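 Same single oral 160 mg [14C]mirabegron solution in four fasted healthy men. Urine was collected over 0–6, 6–12 and 12–24 h, then in 24-h intervals to 408 h. Radioactivity was measured by scintillation counting. Unchanged drug was measured by LC-MS/MS (2–1000 ng/ml). Half-life came from log-linear regression of the terminal phase, and renal clearance was also calculated.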

Data set [11] can be described thus: Apparent oral clearance in healthy human plasma at 160 mg, po as single dose. The data set is classed as ADME, organism-based. Also noted: dosed compound name [14C]Mirabegron. In a few lines: as §3
The nature of data set [12]: Apparent volume of distribution during terminal phase in healthy human plasma at 160 mg, po as single dose. It is filed as ADME, organism-based. Details: dosed compound name [14C]Mirabegron. Conditions: read-out: Vz/F. The method, boiled down:
as §3

The nature of data set [13]: Renal clearance in healthy human plasma at 160 mg, po as single dose. The data set is classed as ADME, organism-based, Kidney. Details: dosed compound name [14C]Mirabegron. In a few lines: as §4
A short description of data set [14]: Drug recovery in healthy human urine at 160 mg, po as single dose measured up to 408 hrs. The data set is classed as ADME, organism-based. The settings on record: read-out: Compound recovery. Also noted: dosed compound name [14C]Mirabegron. In a few lines:
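One oral dose of 160 mg [14C]mirabegron (1.85 MBq) given as a solution to four healthy men. Urine and feces were collected to 408 h; feces were homogenized and combusted. Expired air was trapped in hyamine hydroxide at set times to 96 h. All samples were counted by liquid scintillation. Cumulative excretion is given as % of administered radioactivity, mean ± S.D., n=4.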

Data set [15] can be described thus: Drug recovery in healthy human urine at 160 mg, po as single dose measured up to 48 hrs. It is filed as ADME, organism-based. Details: dosed compound name [14C]Mirabegron. The settings on record: read-out: Compound recovery. In a few lines: as §1
Data set [16] has as its system Plasma. Put plainly: Drug recovery in healthy human plasma at 160 mg, po as single dose measured at 2 hrs. It is filed as ADME, organism-based. Also noted: dosed compound name [14C]Mirabegron. The settings on record: in vivo. In a few lines:
as §2

For data set [17], the system named is Plasma. Kind of data set: Drug recovery in healthy human plasma at 160 mg, po as single dose measured at 4 hrs. It is filed as ADME, organism-based. Details: dosed compound name [14C]Mirabegron. The settings on record: in vivo. In a few lines:
as §2

Data set [18] concerns Plasma. Kind of data set: Drug recovery in healthy human plasma at 160 mg, po as single dose measured at 8 hrs. The data set is classed as ADME, organism-based. Also noted: dosed compound name [14C]Mirabegron. The settings on record: in vivo. The method, boiled down:
as §2

The test system of data set [19] is Plasma. Kind of data set: Drug recovery in healthy human plasma at 160 mg, po as single dose measured at 12 hrs. The data set is classed as ADME, organism-based. Details: dosed compound name [14C]Mirabegron. Conditions: in vivo. In a few lines:
as §2

Data set [20] can be described thus: Absolute oral bioavailability in rat at 10 mg/kg. The data set is classed as ADME, organism-based. Also noted: dosed compound name [14C]Mirabegron. The settings on record: in vivo.
Data set [21] in a line: Absolute oral bioavailability in rat at 30 mg/kg. The data set is classed as ADME, organism-based. Details: dosed compound name [14C]Mirabegron. The settings on record: in vivo.
A short description of data set [22]: Absolute oral bioavailability in dog at 0.25 mg/kg. The data set is classed as ADME, organism-based, Canis lupus familiaris. Details: dosed compound name [14C]Mirabegron. The settings on record: in vivo.
Data set [23] is described as follows: Absolute oral bioavailability in dog at 0.5 mg/kg. Details: dosed compound name [14C]Mirabegron. It is filed as ADME, organism-based, Canis lupus familiaris. The settings on record: in vivo.
Data set [24] can be described thus: Absolute oral bioavailability in dog at 1 mg/kg. It is filed as ADME, organism-based, Canis lupus familiaris. Details: dosed compound name [14C]Mirabegron. Conditions: in vivo.
Data set [25] is described as follows: Absolute oral bioavailability in rat at 3 mg/kg. It is filed as ADME, organism-based. Details: dosed compound name [14C]Mirabegron. The settings on record: in vivo.

For `CC(=O)Nc1ccc(CCNC[C@H](O)c2ccccc2)cc1.Cl`, the Compound recovery in [1] turned out to be 2.9%; with Plasma [2] it was 3.7%; in the data set with Plasma [3], 4.9%; with Plasma [4], 9.4%; in the data set with Plasma [5], 13%.

Regarding `Nc1nc(CC(=O)Nc2ccc(CC(=O)O)cc2)cs1.O=C(O)C(F)(F)F`, the Compound recovery is 1.3% in data set [1]; 2.2% in the data set on Plasma [2]; 1.4% in the data set with Plasma [3]; “Below limit of detection” in the data set on Plasma [4]; “Below limit of detection” in the data set on Plasma [5].

Take `Nc1nc(CC(=O)Nc2ccc(CCN(C[C@H](O)c3ccccc3)O[C@@H]3O[C@H](C(=O)O)[C@@H](O)[C@H](O)[C@H]3O)cc2)cs1`: the Compound recovery in data set [1] is on record as 0.6%; in the data set with Plasma [2], 6.9%; in the data set on Plasma [3], 5.9%; in the data set with Plasma [4], 3.5%; in the data set on Plasma [5], “Below limit of detection”.

On to `Nc1nc(CC(=O)Nc2ccc(CCNC[C@H](O)c3ccccc3)cc2)cs1` [MIRABEGRON], for which the Tmax in data set [6] turned out to be 1 h. Also, the Cmax in data set [7] was 371 ng/mL. Also, in [8], the AUC(0-inf) worked out at 2280 ng·h/mL. The half-life is 47.9 h in data set [9] and 72.9 h in data set [10]. Moreover, in [11], the CL/F was 1180 mL/min. For the same molecule, in data set [12], the Vd/F was 4820 L. Moreover, the CL renal in data set [13] is 295 mL/min. Further, the dose excreted at 408 h in [14] was determined as 25%. Also, in data set [15], the dose excreted at 48 h is 18.4%. The Compound recovery in the data set on Plasma [16] amounted to 46.4%; with Plasma [17], 30.9%; in the data set on Plasma [18], 28.6%; in the data set with Plasma [19], 31%. The bioavailability in data set [20] was found to be 48.4%; in [21], 75.7%; in data set [22], 41.8%; in data set [23] it was 64.6%; in [24], 77.1%; in data set [25], 23%.
